From ChEMBL document CHEMBL1156924, “Structure-activity relationships of diphenylpiperazine N-type calcium channel inhibitors” (Bioorg Med Chem Lett, 2010)
Values after ≈ are worked out from the molar mass of the structure shown.

Target: N-type calcium channel alpha-1b/alpha2delta-1/beta-1b (Homo sapiens, UniProt Q00975)
Assay: Inhibition of N type calcium channel alpha-1b/alpha-2-delta-1/beta-1b expressed in HEK293 cells at holding potential of -100 mV by whole-cell patch clamp method
Assay type: cell-based
Details: not given

Chain of N-type calcium channel alpha-1b/alpha2delta-1/beta-1b (Q00975 whole entry): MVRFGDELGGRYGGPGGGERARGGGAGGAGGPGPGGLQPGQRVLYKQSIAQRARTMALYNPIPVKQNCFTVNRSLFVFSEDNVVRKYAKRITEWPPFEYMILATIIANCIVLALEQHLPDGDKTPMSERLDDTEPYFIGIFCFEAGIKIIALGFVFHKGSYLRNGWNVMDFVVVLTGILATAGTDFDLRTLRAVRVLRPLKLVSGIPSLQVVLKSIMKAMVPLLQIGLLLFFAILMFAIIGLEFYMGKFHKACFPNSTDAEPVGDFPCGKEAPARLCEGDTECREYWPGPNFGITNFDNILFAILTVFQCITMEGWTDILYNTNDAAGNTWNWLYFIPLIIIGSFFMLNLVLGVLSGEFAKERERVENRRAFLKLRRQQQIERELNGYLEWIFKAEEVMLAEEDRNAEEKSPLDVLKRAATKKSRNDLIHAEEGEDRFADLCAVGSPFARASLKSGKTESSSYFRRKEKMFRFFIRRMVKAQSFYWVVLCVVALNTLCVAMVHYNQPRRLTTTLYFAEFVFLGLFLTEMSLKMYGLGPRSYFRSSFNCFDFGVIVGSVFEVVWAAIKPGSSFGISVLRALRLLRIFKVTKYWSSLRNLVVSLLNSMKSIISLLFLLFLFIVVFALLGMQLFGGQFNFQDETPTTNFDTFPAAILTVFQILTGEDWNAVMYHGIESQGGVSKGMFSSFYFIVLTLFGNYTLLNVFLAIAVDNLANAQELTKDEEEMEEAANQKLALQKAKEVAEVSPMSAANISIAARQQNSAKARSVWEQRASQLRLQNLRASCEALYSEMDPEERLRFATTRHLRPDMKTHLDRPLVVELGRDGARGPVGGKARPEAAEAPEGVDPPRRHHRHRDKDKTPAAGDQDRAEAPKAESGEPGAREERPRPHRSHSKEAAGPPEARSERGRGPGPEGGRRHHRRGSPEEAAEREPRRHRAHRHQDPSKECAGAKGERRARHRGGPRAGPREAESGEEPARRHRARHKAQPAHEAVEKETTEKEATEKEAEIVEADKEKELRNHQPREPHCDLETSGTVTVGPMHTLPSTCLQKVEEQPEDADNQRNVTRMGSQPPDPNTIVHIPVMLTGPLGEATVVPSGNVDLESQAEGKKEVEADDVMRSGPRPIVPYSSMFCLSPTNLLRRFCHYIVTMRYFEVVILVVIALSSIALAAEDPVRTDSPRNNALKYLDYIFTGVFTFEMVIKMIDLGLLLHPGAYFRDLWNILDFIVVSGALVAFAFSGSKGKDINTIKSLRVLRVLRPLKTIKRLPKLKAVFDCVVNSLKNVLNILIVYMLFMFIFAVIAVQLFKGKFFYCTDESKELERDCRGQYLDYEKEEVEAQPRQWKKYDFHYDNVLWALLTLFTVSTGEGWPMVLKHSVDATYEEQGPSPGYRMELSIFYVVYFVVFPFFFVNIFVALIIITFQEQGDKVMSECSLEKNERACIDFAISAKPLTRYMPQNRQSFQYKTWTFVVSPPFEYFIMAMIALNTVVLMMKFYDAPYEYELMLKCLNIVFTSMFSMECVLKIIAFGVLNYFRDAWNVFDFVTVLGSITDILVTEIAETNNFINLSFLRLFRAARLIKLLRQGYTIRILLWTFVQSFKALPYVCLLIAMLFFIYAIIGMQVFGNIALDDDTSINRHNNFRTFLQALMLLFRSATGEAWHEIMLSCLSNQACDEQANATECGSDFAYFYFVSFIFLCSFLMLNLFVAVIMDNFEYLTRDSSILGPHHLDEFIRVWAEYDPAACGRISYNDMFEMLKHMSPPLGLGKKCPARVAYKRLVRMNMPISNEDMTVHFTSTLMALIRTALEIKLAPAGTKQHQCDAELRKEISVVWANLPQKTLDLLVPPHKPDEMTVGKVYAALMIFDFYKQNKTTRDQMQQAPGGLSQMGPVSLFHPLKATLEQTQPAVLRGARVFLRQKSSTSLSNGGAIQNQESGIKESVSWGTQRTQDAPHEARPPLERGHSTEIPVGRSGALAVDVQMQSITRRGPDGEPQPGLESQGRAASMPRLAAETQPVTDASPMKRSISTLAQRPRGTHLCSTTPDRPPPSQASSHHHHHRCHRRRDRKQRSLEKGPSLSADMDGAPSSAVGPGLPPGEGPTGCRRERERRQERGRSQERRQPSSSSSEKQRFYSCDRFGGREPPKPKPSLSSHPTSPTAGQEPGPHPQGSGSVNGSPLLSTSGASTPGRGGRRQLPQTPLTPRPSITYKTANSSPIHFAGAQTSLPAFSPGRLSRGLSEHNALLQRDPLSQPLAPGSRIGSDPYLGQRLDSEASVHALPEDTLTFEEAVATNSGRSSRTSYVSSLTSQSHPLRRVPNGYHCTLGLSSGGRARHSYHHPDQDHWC
Chain of N-type calcium channel alpha-1b/alpha2delta-1/beta-1b (P54289 25-956 partner limits assumed): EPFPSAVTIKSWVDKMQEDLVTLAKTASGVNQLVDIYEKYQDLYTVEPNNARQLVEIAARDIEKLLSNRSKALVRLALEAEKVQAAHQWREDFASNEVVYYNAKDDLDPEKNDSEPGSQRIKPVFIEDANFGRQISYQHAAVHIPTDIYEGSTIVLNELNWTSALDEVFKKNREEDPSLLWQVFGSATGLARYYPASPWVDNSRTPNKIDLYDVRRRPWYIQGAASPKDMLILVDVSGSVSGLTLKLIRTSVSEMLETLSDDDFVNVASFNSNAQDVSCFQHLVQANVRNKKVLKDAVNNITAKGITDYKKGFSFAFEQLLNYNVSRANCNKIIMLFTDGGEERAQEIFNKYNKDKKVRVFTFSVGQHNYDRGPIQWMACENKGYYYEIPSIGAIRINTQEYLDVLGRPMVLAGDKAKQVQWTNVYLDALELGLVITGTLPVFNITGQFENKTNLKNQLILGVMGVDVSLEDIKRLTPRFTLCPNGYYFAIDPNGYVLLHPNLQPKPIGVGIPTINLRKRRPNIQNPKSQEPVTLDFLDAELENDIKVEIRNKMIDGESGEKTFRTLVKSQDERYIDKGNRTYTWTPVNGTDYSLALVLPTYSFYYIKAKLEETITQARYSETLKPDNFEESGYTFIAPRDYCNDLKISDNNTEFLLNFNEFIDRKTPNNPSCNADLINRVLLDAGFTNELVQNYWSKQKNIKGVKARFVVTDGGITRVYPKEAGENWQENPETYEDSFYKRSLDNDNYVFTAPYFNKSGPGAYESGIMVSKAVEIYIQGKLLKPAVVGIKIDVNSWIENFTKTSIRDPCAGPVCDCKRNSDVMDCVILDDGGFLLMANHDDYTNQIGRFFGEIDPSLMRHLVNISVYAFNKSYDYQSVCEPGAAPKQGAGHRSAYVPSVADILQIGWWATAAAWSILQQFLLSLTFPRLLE
Chain of N-type calcium channel alpha-1b/alpha2delta-1/beta-1b (P54289 957-1103 partner limits assumed): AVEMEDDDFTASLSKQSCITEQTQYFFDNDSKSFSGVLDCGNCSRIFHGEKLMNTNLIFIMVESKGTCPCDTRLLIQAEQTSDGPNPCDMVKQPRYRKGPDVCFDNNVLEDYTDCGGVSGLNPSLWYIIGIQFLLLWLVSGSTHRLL
Chain of N-type calcium channel alpha-1b/alpha2delta-1/beta-1b (Q02641 whole entry partner): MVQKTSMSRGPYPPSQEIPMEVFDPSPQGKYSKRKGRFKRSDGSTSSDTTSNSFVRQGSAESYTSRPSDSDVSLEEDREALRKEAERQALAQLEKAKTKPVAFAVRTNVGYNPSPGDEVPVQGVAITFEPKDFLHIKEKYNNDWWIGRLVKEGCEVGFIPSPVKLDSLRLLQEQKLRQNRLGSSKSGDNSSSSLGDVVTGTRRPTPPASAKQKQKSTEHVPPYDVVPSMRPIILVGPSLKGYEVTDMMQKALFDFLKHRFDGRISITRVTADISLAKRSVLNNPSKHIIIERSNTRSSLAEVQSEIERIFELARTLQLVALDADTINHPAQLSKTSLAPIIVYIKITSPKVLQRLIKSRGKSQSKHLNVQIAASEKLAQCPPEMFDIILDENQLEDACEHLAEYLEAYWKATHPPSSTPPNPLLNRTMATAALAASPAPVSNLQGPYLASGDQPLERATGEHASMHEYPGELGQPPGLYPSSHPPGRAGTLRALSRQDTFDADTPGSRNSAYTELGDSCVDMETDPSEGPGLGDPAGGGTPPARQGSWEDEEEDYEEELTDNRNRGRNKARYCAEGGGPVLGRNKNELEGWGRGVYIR

Row | IC50 [nM] | SMILES
1 | 110 | O=C(CC(c1ccccc1)c1ccccc1)N1CCN(C(c2ccccc2)c2cccc(C(F)(F)F)c2)CC1 (configuration not stated)
2 | 150 | O=C(NC(c1ccccc1)c1ccccc1)N1CCN(C(c2ccccc2)c2ccccc2)CC1
3 | 40 | O=C(CC(c1ccccc1)c1ccccc1)N1CCN(C(c2ccccc2)c2cccc(Cl)c2)CC1 (configuration not stated)

Target: T1, Voltage-dependent L-type calcium channel alpha1C/alpha2delta/beta1b (Homo sapiens, UniProt Q13936)
Assay: Inhibition of L type calcium channel alpha-1c/alpha-2-delta-1/beta-1b expressed in HEK293 cells in presence of -100 mV holding potential by whole-cell patch clamp method
Assay type: cell-based
Details: not given
In short: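 Manual whole-cell patch clamp in HEK cells transiently expressing rat CaV2.2 (N-type) or CaV1.2 (L-type) with α2δ-1 and β1b. Barium currents (5 mM BaCl2 external, pH 7.2; Cs-methanesulfonate internal) were stepped from −100 mV to +10 mV, using 3–5 cells per compound. Estimated IC50 = [D]/((1/fr) − 1), calculated from a single concentration assuming 1:1 binding.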

Row | IC50 [nM] | SMILES
4 | 6600 | O=C(CC(c1ccccc1)c1ccccc1)N1CCN(C(c2ccccc2)c2cccc(C(F)(F)F)c2)CC1 (configuration not stated)
5 | 1840 | O=C(NC(c1ccccc1)c1ccccc1)N1CCN(C(c2ccccc2)c2ccccc2)CC1
6 | 8500 | O=C(CC(c1ccccc1)c1ccccc1)N1CCN(C(c2ccccc2)c2cccc(Cl)c2)CC1 (configuration not stated)

Target: T1, Voltage-dependent L-type calcium channel alpha1C/alpha2delta/beta1b
Assay: Inhibition of L-type calcium channel alpha-1c/alpha-2-delta-1/beta-1b expressed in HEK293 cells by FLIPR method
Assay type: cell-based
Details: not given
In short: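 HEK cells stably co-expressing CaV1.2 and Kir2.3 were loaded with Fluo-4 (45 min, 29 °C) and held in 30 mM KCl buffer (pH 7.4), giving a partially inactivated state. Calcium entry was evoked with 130 mM KCl stimulation buffer and fluorescence read for 3 min. An 8-point concentration series (0.003–10) was fitted with a logistic function.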

Row | IC50 [nM] | SMILES
7 | 1800 | O=C(CC(c1ccccc1)c1ccccc1)N1CCN(C(c2ccccc2)c2cccc(C(F)(F)F)c2)CC1 (configuration not stated)
8 | 3500 | O=C(NC(c1ccccc1)c1ccccc1)N1CCN(C(c2ccccc2)c2ccccc2)CC1
9 | 6200 | O=C(CC(c1ccccc1)c1ccccc1)N1CCN(C(c2ccccc2)c2cccc(Cl)c2)CC1 (configuration not stated)

System: not listed separately
Assay: Aqueous solubility at pH 7.4
Assay type: physicochemical
Details: not given
In short: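 Thermodynamic equilibrium solubility following the OECD water solubility method. Quantification was by LC/MS/MS, interpolating saturation solubility from a regression calibration curve of standards.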

Row | solubility [µg/mL] | SMILES
10 | 0.14 (≈ 0.265 µM) | O=C(CC(c1ccccc1)c1ccccc1)N1CCN(C(c2ccccc2)c2cccc(C(F)(F)F)c2)CC1 (configuration not stated)
11 | 0.38 (≈ 0.823 µM) | O=C(NC(c1ccccc1)c1ccccc1)N1CCN(C(c2ccccc2)c2ccccc2)CC1
12 | 0.37 (≈ 0.747 µM) | O=C(CC(c1ccccc1)c1ccccc1)N1CCN(C(c2ccccc2)c2cccc(Cl)c2)CC1 (configuration not stated)

System: Rattus norvegicus
Assay: Analgesic activity in Sprague-Dawley rat assessed as inhibition of spinal nerve injury-induced mechanical allodynia at 30 mg/kg, po after 60-90 mins
Assay type: functional
Parameters: scale not given: the % may be the effect or the level left
Details: not given
In short: (§1)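 Chung spinal nerve ligation model in male Sprague-Dawley rats (200–300 g), operated under halothane. Dosing was a single 30 mg/kg oral dose in propylene glycol (3 ml/kg), n = 5–7, given after baseline testing. Mechanical allodynia was measured as von Frey paw-withdrawal threshold and thermal hyperalgesia by paw withdrawal. Testing ran at 30 min intervals to 120 min, and the value reported is maximum % activity.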

Row | SMILES | Activity [%]
13 | O=C(CC(c1ccccc1)c1ccccc1)N1CCN(C(c2ccccc2)c2cccc(C(F)(F)F)c2)CC1 (configuration not stated) | 2.6
14 | O=C(NC(c1ccccc1)c1ccccc1)N1CCN(C(c2ccccc2)c2ccccc2)CC1 | 80.9
15 | O=C(CC(c1ccccc1)c1ccccc1)N1CCN(C(c2ccccc2)c2cccc(Cl)c2)CC1 (configuration not stated) | 27.6

System: Rattus norvegicus
Assay: Analgesic activity in Sprague-Dawley rat assessed as inhibition of spinal nerve injury-induced thermal hyperalgesia at 30 mg/kg, po after 60-90 mins
Assay type: functional
Parameters: scale not given: the % may be the effect or the level left
Details: not given
In short: as §1

Row | SMILES | Activity [%]
16 | O=C(CC(c1ccccc1)c1ccccc1)N1CCN(C(c2ccccc2)c2cccc(C(F)(F)F)c2)CC1 (configuration not stated) | 24.2
17 | O=C(NC(c1ccccc1)c1ccccc1)N1CCN(C(c2ccccc2)c2ccccc2)CC1 | 97.9
18 | O=C(CC(c1ccccc1)c1ccccc1)N1CCN(C(c2ccccc2)c2cccc(Cl)c2)CC1 (configuration not stated) | 95.1

System: not listed separately
Assay: Cmax at Sprague-Dawley rat at 2 mg/kg, iv
Assay type: ADME, organism-based
Parameters: dose 2 mg/kg, route intravenous
Details: in vivo

Row | Cmax [nM] | SMILES
19 | 2540 | O=C(CC(c1ccccc1)c1ccccc1)N1CCN(C(c2ccccc2)c2cccc(C(F)(F)F)c2)CC1 (configuration not stated)
20 | 2930 | O=C(NC(c1ccccc1)c1ccccc1)N1CCN(C(c2ccccc2)c2ccccc2)CC1
21 | 2550 | O=C(CC(c1ccccc1)c1ccccc1)N1CCN(C(c2ccccc2)c2cccc(Cl)c2)CC1 (configuration not stated)

System: not listed separately
Assay: AUC (0 to 24 hrs) at Sprague-Dawley rat at 2 mg/kg, iv
Assay type: ADME, organism-based
Parameters: time < 24 hr, dose 2 mg/kg, route intravenous
Details: plasma

Row | AUC(0-t) at 24 h [µM·h] | SMILES
22 | 1.44 | O=C(CC(c1ccccc1)c1ccccc1)N1CCN(C(c2ccccc2)c2cccc(C(F)(F)F)c2)CC1 (configuration not stated)
23 | 2.5 | O=C(NC(c1ccccc1)c1ccccc1)N1CCN(C(c2ccccc2)c2ccccc2)CC1
24 | 1.6 | O=C(CC(c1ccccc1)c1ccccc1)N1CCN(C(c2ccccc2)c2cccc(Cl)c2)CC1 (configuration not stated)

System: not listed separately
Assay: Half life at Sprague-Dawley rat at 2 mg/kg, iv
Assay type: ADME, organism-based
Parameters: dose 2 mg/kg, route intravenous
Details: in vivo

Row | half-life [h] | SMILES
25 | 5 | O=C(CC(c1ccccc1)c1ccccc1)N1CCN(C(c2ccccc2)c2cccc(C(F)(F)F)c2)CC1 (configuration not stated)
26 | 11 | O=C(NC(c1ccccc1)c1ccccc1)N1CCN(C(c2ccccc2)c2ccccc2)CC1
27 | 8 | O=C(CC(c1ccccc1)c1ccccc1)N1CCN(C(c2ccccc2)c2cccc(Cl)c2)CC1 (configuration not stated)

System: not listed separately
Assay: Cmax at Sprague-Dawley rat at 10 mg/kg, po
Assay type: ADME, organism-based
Parameters: dose 10 mg/kg, route oral
Details: in vivo
In short: (§2)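 Rat plasma PK after a single 10 mg/kg oral dose, with a 2 mg/kg intravenous arm used for comparison. Results are means of 2–3 animals. […] Cmax is the highest observed plasma level and Tmax the time at which it occurs. t1/2 is the terminal elimination half-life.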

Row | Cmax [nM] | SMILES
28 | 518 | O=C(CC(c1ccccc1)c1ccccc1)N1CCN(C(c2ccccc2)c2cccc(C(F)(F)F)c2)CC1 (configuration not stated)
29 | 292 | O=C(NC(c1ccccc1)c1ccccc1)N1CCN(C(c2ccccc2)c2ccccc2)CC1
30 | 582 | O=C(CC(c1ccccc1)c1ccccc1)N1CCN(C(c2ccccc2)c2cccc(Cl)c2)CC1 (configuration not stated)

System: not listed separately
Assay: Tmax at Sprague-Dawley rat at 10 mg/kg, po
Assay type: ADME, organism-based
Parameters: dose 10 mg/kg, route oral
Details: in vivo
In short: as §2

Row | Tmax [h] | SMILES
31 | 5 | O=C(CC(c1ccccc1)c1ccccc1)N1CCN(C(c2ccccc2)c2cccc(C(F)(F)F)c2)CC1 (configuration not stated)
32 | 2 | O=C(NC(c1ccccc1)c1ccccc1)N1CCN(C(c2ccccc2)c2ccccc2)CC1
33 | 3 | O=C(CC(c1ccccc1)c1ccccc1)N1CCN(C(c2ccccc2)c2cccc(Cl)c2)CC1 (configuration not stated)

System: not listed separately
Assay: AUC (0 to 24 hrs) at Sprague-Dawley rat at 10 mg/kg, po
Assay type: ADME, organism-based
Parameters: time < 24 hr, dose 10 mg/kg, route oral
Details: plasma
In short: as §2

Row | AUC(0-t) at 24 h [µM·h] | SMILES
34 | 4.67 | O=C(CC(c1ccccc1)c1ccccc1)N1CCN(C(c2ccccc2)c2cccc(C(F)(F)F)c2)CC1 (configuration not stated)
35 | 2.79 | O=C(NC(c1ccccc1)c1ccccc1)N1CCN(C(c2ccccc2)c2ccccc2)CC1
36 | 5.3 | O=C(CC(c1ccccc1)c1ccccc1)N1CCN(C(c2ccccc2)c2cccc(Cl)c2)CC1 (configuration not stated)

System: not listed separately
Assay: Half life at Sprague-Dawley rat at 10 mg/kg, po
Assay type: ADME, organism-based
Parameters: dose 10 mg/kg, route oral
Details: in vivo
In short: as §2

Row | half-life [h] | SMILES
37 | 4 | O=C(CC(c1ccccc1)c1ccccc1)N1CCN(C(c2ccccc2)c2cccc(C(F)(F)F)c2)CC1 (configuration not stated)
38 | 6 | O=C(NC(c1ccccc1)c1ccccc1)N1CCN(C(c2ccccc2)c2ccccc2)CC1
39 | 6 | O=C(CC(c1ccccc1)c1ccccc1)N1CCN(C(c2ccccc2)c2cccc(Cl)c2)CC1 (configuration not stated)

System: not listed separately
Assay: Oral bioavailability at Sprague-Dawley rat at 10 mg/kg
Assay type: ADME, organism-based
Details: in vivo
In short: as §2

Row | bioavailability [%] | SMILES
40 | 65 | O=C(CC(c1ccccc1)c1ccccc1)N1CCN(C(c2ccccc2)c2cccc(C(F)(F)F)c2)CC1 (configuration not stated)
41 | 22 | O=C(NC(c1ccccc1)c1ccccc1)N1CCN(C(c2ccccc2)c2ccccc2)CC1
42 | 66 | O=C(CC(c1ccccc1)c1ccccc1)N1CCN(C(c2ccccc2)c2cccc(Cl)c2)CC1 (configuration not stated)
